In ChEMBL document CHEMBL1156295, “In vitro and in vivo photocytotoxicity of boron dipyrromethene derivatives for photodynamic therapy” (J Med Chem, 2010):
Calls of active or inactive are those of the source. The calls are words filed in the database; no cut-off is given here.

Columns and labels:
HSC-2 [1] = assay: Induction of apoptosis in human HSC2 cells in dark assessed as viable cells at 0.5 uM after 4 hrs of irradiation by annexin V-FITC staining; type: functional; settings: HSC-2, light or radiation study, read-out: Activity
Method in brief: (§1)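 HSC-2 cells at 50% confluency in dishes, treated 2 h, then irradiated (4.1 J/cm2 broad spectrum) or kept dark. At intervals, floating and trypsinized cells pooled, washed in cold PBS, resuspended at 1 × 10^6 cells/mL in binding buffer. Stained 15 min in the dark at room temperature with annexin V-FITC and propidium iodide. 1 × 10^4 cells read by flow cytometry (FL1, FL3).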

HSC-2 [2] = assay: Induction of apoptosis in human HSC2 cells in dark assessed as apoptotic cells at 0.5 uM after 24 hrs by annexin V-FITC staining; type: functional; method in brief: as §1
Gallus gallus = species: Gallus gallus; assay: Antiangiogenic activity against chicken chorioallantoic membrane in dark assessed as induction of vascular occlusion at 3.5 to 7 nmol/embryo; type: functional, tissue-based
Method in brief: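 Fertilized chicken eggs incubated at 37 °C, 65% humidity. On EDD-9, single iv bolus into the main CAM vessel in cremophor EL 5%, EtOH 5% in saline. One minute later, a 0.02 cm2 site with 5–100 μm vessels irradiated at 510–560 nm, 40 mW/cm2 (or left dark). After 24 h, FITC-dextran/Indian ink angiography and damage scoring per Lange et al.; at least 10 embryos, mean ± SEM.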

[3] = Cellular uptake in human HSC2 cells assessed as intracellular localization in to cytoplasmic membrane at 100 nM by spinning disk confocal microscopy; type: ADME, cell-based; settings: hsc-2, 0.1 µM
Method in brief: (§2)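 HSC-2 cells grown on glass coverslips, co-incubated at room temperature for 15–30 min with compound plus probe: ER-Tracker 100 nM, LysoTracker 500 nM or Rh123 100 nM. Rinsed in PBS. XY sections at 0.2 μm imaged; excitation 330–385 nm for ER/Lyso probes, 460–490 nm for Rh123, 520–550 nm for photosensitizer.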

HSC-2 [4] = assay: Cytotoxicity against human HSC2 cells after 24 hrs by MTT assay; type: functional, cell-based; settings: HSC-2, 24 h
Method in brief: (§3)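 HL60 at 15000 cells/well; HSC-2 and HK1 at 3000 cells/well, adhered overnight; phenol-red-free medium with 10% FBS. Compound tested at 0.001–100.0 μM from DMSO stock; controls 0.01% DMSO. After 2 h, irradiated with broad-spectrum light at 6.8 mW/cm2, or dark. After 24 h, MTT 4 h at 37 °C, formazan in DMSO, A570. Three determinations, mean ± SD.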

[5] = Phototoxicity against human HK1 cells irradiated with 4.1 J/cm^2 broad spectrum light treated 2 hrs before irradiation measured after 24 hrs by MTT assay; type: functional, cell-based; settings: HK-1, light or radiation study; method in brief: as §3
[6] = Cellular uptake in human HSC2 cells assessed as intracellular localization in to mitochondria labeled with rhodamine 123 dye at 100 nM by spinning disk confocal microscopy; type: ADME; settings: hsc-2, 0.1 µM; method in brief: as §2
[7] = Cellular uptake in human HSC2 cells assessed as intracellular localization in to endoplasmic reticulum labeled with ER-tracker blue-white DPX dye at 100 nM by spinning disk confocal microscopy; type: ADME, cell-based; settings: hsc-2, 0.1 µM; method in brief: as §2
HSC-2 [8] = assay: Cell cycle arrest in human HSC2 cells irradiated with 4.1 J/cm^2 broad spectrum light assessed as accumulation at G2/M phase at 0.25 uM after 4 hrs by flow cytometry relative to control; type: functional
Method in brief: (§4)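 HSC-2 cells given compound for 2 h, then irradiated with broad-spectrum light (or kept dark). Floating plus trypsinized adherent cells collected at set times after irradiation. Fixed in 70% ice-cold ethanol overnight at 4 °C, then stained 30 min with 20 μg/mL RNase A and 1 μM SYTOX Green. 1 × 10^4 cells read by flow cytometry (488 nm laser, FL1 530/30).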

HSC-2 [9] = assay: Cell cycle arrest in human HSC2 cells irradiated with 4.1 J/cm^2 broad spectrum light assessed as accumulation at G2/M phase at 0.25 uM after 6 hrs by flow cytometry relative to control; type: functional; method in brief: as §4
HSC-2 [10] = assay: Cell cycle arrest in human HSC2 cells irradiated with 4.1 J/cm^2 broad spectrum light assessed as accumulation at G2/M phase at 0.25 uM after 12 hrs by flow cytometry relative to control; type: functional; method in brief: as §4
HSC-2 [11] = assay: Cell cycle arrest in human HSC2 cells irradiated with 4.1 J/cm^2 broad spectrum light assessed as accumulation at G1 phase at 0.25 uM after 4 hrs by flow cytometry relative to control; type: functional; method in brief: as §4
HSC-2 [12] = assay: Cell cycle arrest in human HSC2 cells irradiated with 4.1 J/cm^2 broad spectrum light assessed as accumulation at G1 phase at 0.25 uM after 12 hrs by flow cytometry relative to control; type: functional; method in brief: as §4
HSC-2 [13] = assay: Cell cycle arrest in human HSC2 cells in dark assessed as accumulation at G1 phase at 0.25 uM after 12 hrs by flow cytometry relative to control; type: functional; method in brief: as §4
HSC-2 [14] = assay: Cell cycle arrest in human HSC2 cells irradiated with 4.1 J/cm^2 broad spectrum light assessed as accumulation at sub-G1 phase at 0.25 uM after 8 hrs by flow cytometry relative to control; type: functional; method in brief: as §4

Activity [3]: Not Active | Drug uptake [6]: Active | Drug uptake [7]: Active
Compound: CC1=C(I)C(C)=[N+]2C1=C(CCC(=O)O)c1c(C)c(I)c(C)n1[B-]2(F)F
viability at 0.5 µM (HSC-2 [1]): 97% | Activity (HSC-2 [2]): 3% | Activity (Gallus gallus): inactive | IC50 (HSC-2 [4]): > 100 µM | IC50 [5]: 0.57 µM | Activity (HSC-2 [8]): 48.4% | Activity (HSC-2 [9]): 55.5% | Activity (HSC-2 [10]): 26% | Activity (HSC-2 [11]): 33.8% | Activity (HSC-2 [12]): 44.1% | Activity (HSC-2 [13]): 55.2% | Activity (HSC-2 [14]): 4.4%
